Experimental data: ChEMBL document CHEMBL4387707, “Structure-Activity Relationships for Itraconazole-Based Triazolone Analogues as Hedgehog Pathway Inhibitors” (J Med Chem, 2019)
In brackets after ≈: the same amount, converted by molar mass. Activity calls are given as the source filed them. The calls are words filed in the database; no cut-off is given here.

How the values were obtained:
[1] = biological target: Voltage-gated inwardly rectifying potassium channel KCNH2 (Homo sapiens, UniProt Q12809); assay: Inhibition of human ERG
Medulloblastoma cell = assay: Antiproliferative activity against medulloblastoma cells derived from conditional patched knockout mouse after 48 hrs by [3H]-thymidine incorporation assay; assay type: functional
Procedure, shortened: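 Cells are MERP medulloblastoma cells isolated from Math1-Cre-ER;Ptcfl/fl mouse tumors and cultured in vitro. Compounds were incubated for 48 h before the growth read-out. GI50 is the mean ± SEM of at least two separate experiments, each run in triplicate.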

[2] = Kinetic solubility of the compound in PBS at pH 7.4 by UPLC-MS/MS analysis; assay type: physicochemical; details: read-out: Kinetic_solubility
[3] = Half life in human liver microsomes at 1 uM by UPLC-MS/MS analysis; assay type: ADME, Microsome
Cytochrome P450 3A4 = Cytochrome P450 3A4 (Homo sapiens, UniProt P08684); assay: Inhibition of CYP3A4 (unknown origin) using midazolam as substrate by UPLC-MS/MS analysis; assay type: ADME
[4] = Intrinsic clearance in human liver microsomes at 1 uM by UPLC-MS/MS analysis; assay type: ADME, Microsome
Protein smoothened = Protein smoothened (Mus musculus, UniProt P56726); assay: Inhibition of smo-mediated hedgehog signaling pathway in mouse ASZ001 cells assessed as decrease in Gli1 mRNA expression after 48 hrs by qPCR method; assay type: cell-based
Procedure, shortened: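 Gli1 mRNA measured by qPCR after 48 h incubation with compound, normalized to actin as internal control. Concentrations judged cytotoxic (by visual assessment and/or a significant drop in actin expression) were excluded from analysis. IC50 given as mean ± SEM of at least two separate experiments, each in triplicate.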

Mus musculus = organism: Mus musculus; assay: Antiproliferative activity against mouse ASZ001 cells measured after 48 hrs by MTS/PMS assay; assay type: functional, cell-based

Chain of Protein smoothened (P56726 whole entry): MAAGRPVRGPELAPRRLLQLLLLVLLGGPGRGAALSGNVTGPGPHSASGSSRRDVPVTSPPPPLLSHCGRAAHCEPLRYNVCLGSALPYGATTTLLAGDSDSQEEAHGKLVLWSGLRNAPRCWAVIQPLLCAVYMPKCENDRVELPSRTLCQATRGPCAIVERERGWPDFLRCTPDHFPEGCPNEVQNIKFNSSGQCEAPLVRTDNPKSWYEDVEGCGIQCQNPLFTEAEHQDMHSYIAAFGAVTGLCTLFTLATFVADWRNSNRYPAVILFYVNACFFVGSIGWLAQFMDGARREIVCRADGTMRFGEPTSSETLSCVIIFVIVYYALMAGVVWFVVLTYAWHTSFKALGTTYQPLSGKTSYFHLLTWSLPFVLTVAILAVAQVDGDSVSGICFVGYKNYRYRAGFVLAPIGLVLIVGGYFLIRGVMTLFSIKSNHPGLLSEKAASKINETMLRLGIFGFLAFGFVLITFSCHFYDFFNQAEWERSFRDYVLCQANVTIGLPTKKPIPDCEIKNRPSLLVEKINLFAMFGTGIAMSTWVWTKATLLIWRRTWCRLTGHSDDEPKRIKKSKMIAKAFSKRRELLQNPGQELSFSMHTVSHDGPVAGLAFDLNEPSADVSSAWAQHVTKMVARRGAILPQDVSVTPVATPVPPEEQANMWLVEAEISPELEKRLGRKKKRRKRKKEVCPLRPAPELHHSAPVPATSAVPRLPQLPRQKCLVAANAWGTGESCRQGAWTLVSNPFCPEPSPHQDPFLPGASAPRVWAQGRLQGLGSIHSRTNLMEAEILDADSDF
Chain of Voltage-gated inwardly rectifying potassium channel KCNH2 (Q12809 whole entry): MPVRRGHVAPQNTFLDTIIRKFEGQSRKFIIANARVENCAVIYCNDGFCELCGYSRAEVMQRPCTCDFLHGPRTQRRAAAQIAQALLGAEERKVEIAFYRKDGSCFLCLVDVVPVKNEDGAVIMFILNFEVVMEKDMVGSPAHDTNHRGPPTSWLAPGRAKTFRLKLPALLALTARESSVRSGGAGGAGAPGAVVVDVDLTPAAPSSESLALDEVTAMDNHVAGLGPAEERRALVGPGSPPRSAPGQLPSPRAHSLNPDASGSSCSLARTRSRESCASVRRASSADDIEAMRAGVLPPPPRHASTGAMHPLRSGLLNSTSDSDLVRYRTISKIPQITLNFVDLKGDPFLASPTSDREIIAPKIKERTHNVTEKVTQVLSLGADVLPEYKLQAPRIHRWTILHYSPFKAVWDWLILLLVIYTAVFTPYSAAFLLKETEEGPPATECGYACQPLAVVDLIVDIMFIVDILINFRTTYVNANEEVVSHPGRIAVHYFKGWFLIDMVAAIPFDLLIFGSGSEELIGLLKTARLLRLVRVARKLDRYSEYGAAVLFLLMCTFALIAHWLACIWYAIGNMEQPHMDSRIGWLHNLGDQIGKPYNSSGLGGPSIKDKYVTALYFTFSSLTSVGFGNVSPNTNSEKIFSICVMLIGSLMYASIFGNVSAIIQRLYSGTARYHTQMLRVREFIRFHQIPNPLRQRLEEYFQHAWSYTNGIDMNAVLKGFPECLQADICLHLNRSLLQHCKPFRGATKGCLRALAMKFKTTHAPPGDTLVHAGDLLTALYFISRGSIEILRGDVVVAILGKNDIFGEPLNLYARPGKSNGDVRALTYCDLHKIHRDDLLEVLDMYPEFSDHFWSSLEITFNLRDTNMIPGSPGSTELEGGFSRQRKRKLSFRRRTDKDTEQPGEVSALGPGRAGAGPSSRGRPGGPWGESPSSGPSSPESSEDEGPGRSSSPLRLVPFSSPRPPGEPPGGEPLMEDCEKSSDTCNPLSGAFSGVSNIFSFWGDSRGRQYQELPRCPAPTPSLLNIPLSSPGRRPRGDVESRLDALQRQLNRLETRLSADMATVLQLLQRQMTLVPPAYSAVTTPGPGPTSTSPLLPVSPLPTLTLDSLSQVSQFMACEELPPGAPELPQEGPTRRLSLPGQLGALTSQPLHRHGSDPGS
Chain of Cytochrome P450 3A4 (P08684 whole entry): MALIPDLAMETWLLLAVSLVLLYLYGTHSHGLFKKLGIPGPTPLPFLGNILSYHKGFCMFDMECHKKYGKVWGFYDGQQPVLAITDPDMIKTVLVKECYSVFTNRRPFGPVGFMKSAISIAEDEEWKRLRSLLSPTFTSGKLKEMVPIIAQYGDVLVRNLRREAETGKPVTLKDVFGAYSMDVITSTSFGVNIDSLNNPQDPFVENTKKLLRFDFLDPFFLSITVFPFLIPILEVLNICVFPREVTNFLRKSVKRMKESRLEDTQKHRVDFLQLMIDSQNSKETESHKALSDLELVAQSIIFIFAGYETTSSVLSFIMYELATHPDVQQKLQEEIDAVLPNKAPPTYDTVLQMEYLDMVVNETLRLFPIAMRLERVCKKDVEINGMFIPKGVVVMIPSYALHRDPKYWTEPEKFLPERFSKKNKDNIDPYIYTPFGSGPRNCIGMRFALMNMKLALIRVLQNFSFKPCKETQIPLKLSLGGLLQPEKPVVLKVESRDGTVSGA

SMILES: C[C@]1(c2ccc(Cl)cc2Cl)OC[C@@H](COc2ccc(N3CCN(c4ccc(NC(=O)c5cccnc5)cc4)CC3)cc2)O1
- inhibition (INH) [1]: < 1%
- GI50 (Medulloblastoma cell): 1.1 µM
- solubility kinetic [2]: 6.9 nM (≈ 4.27 ng/mL)
- t1/2 [3]: 8.9 min
- IC50 (Cytochrome P450 3A4): > 20 µM

SMILES: C[C@@]1(c2ccc(Cl)cc2Cl)OC[C@@H](COc2ccc(N3CCN(c4ccc(NC(=O)c5cccc(O)c5)cc4)CC3)cc2)O1
- inhibition (INH) [1]: 1.2%
- GI50 (Medulloblastoma cell): 2.8 µM
- solubility kinetic [2]: 1.4 nM (≈ 0.888 ng/mL)
- t1/2 [3]: > 231 min
- CLH [4]: < 3 µL/min/mg
- IC50 (Cytochrome P450 3A4): > 30 µM

SMILES: C[C@]1(c2ccc(Cl)cc2Cl)OC[C@@H](COc2ccc(N3CCN(c4ccc(N)cc4)CC3)cc2)O1
- IC50 (Protein smoothened): 0.39 µM

SMILES: C[C@@]1(c2ccc(Cl)cc2Cl)OC[C@@H](COc2ccc(N3CCN(c4ccc(NC(=O)NN)cc4)CC3)cc2)O1
- inhibition (INH) [1]: 2.2%
- GI50 (Medulloblastoma cell): 0.5 µM
- solubility kinetic [2]: 9.3 nM (≈ 5.32 ng/mL)
- t1/2 [3]: 20.1 min
- IC50 (Cytochrome P450 3A4): > 30 µM

SMILES: C[C@]1(c2ccc(Cl)cc2Cl)OC[C@@H](COc2ccc(N3CCN(c4ccc(NC(=O)c5cccc(O)c5)cc4)CC3)cc2)O1
- inhibition (INH) [1]: < 1%
- GI50 (Medulloblastoma cell): 0.35 µM
- solubility kinetic [2]: 1.6 nM (≈ 1.02 ng/mL)
- t1/2 [3]: 19.9 min
- IC50 (Cytochrome P450 3A4): 11.4 µM
- Activity (Mus musculus): Active

SMILES: C[C@@]1(c2ccc(Cl)cc2Cl)OC[C@@H](COc2ccc(N3CCN(c4ccc([N+](=O)[O-])cc4)CC3)cc2)O1
- IC50 (Protein smoothened): 0.31 µM

SMILES: C[C@]1(c2ccc(Cl)cc2Cl)OC[C@@H](COc2ccc(N3CCN(c4ccc([N+](=O)[O-])cc4)CC3)cc2)O1
- IC50 (Protein smoothened): 0.26 µM

SMILES: C[C@@]1(c2ccc(Cl)cc2Cl)OC[C@@H](COc2ccc(N3CCN(c4ccc(NC(=O)c5ccc6ccccc6c5)cc4)CC3)cc2)O1
- IC50 (Protein smoothened): > 10 µM

SMILES: C[C@@]1(c2ccc(Cl)cc2Cl)OC[C@@H](COc2ccc(N3CCN(c4ccc(NC(=O)c5cccnc5)cc4)CC3)cc2)O1
- GI50 (Medulloblastoma cell): > 10 µM
- solubility kinetic [2]: 4.2 nM (≈ 2.6 ng/mL)
- t1/2 [3]: 59.9 min
- IC50 (Cytochrome P450 3A4): > 30 µM

SMILES: C[C@]1(c2ccc(Cl)cc2Cl)OC[C@@H](COc2ccc(N3CCN(c4ccc(NC(=O)c5cccc(Cl)c5)cc4)CC3)cc2)O1
- IC50 (Protein smoothened): > 10 µM

SMILES: CCC(C)n1ncn(-c2ccc(N3CCN(c4ccc(OCC5COC(Cn6cncn6)(c6ccc(Cl)cc6Cl)O5)cc4)CC3)cc2)c1=O (configuration not stated) [ITRACONAZOLE]
- inhibition (INH) [1]: < 1%

SMILES: C[C@@]1(c2ccc(Cl)cc2Cl)OC[C@@H](COc2ccc(N3CCN(c4ccc(N)cc4)CC3)cc2)O1
- IC50 (Protein smoothened): 0.92 µM

SMILES: C[C@]1(c2ccc(Cl)cc2Cl)OC[C@@H](COc2ccc(N3CCN(c4ccc(-n5cn[nH]c5=O)cc4)CC3)cc2)O1
- IC50 (Protein smoothened): 0.21 µM

SMILES: C[C@]1(c2ccc(Cl)cc2Cl)OC[C@@H](COc2ccc(N3CCN(c4ccc(NC(=O)c5ccccc5O)cc4)CC3)cc2)O1
- IC50 (Protein smoothened): 2.2 µM

SMILES: CC[C@@H](C)n1ncn(-c2ccc(N3CCN(c4ccc(OC[C@@H]5CO[C@](C)(c6ccc(Cl)cc6Cl)O5)cc4)CC3)cc2)c1=O (relative stereo)
- solubility kinetic [2]: 800 nM (≈ 511 ng/mL)
- IC50 (Cytochrome P450 3A4): > 20 µM

SMILES: C[C@@]1(c2ccc(Cl)cc2Cl)OC[C@@H](COc2ccc(N3CCN(c4ccc(-n5cn[nH]c5=O)cc4)CC3)cc2)O1
- IC50 (Protein smoothened): 0.14 µM

SMILES: CC[C@@H](C)n1ncn(-c2ccc(N3CCN(c4ccc(OC[C@@H]5CO[C@@](C)(c6ccc(Cl)cc6Cl)O5)cc4)CC3)cc2)c1=O (relative stereo)
- solubility kinetic [2]: 1560 nM (≈ 996 ng/mL)
- IC50 (Cytochrome P450 3A4): 1.02 µM

SMILES: C[C@]1(c2ccc(Cl)cc2Cl)OC[C@@H](COc2ccc(N3CCN(c4ccc(NC(=O)c5ccc6ccccc6c5)cc4)CC3)cc2)O1
- IC50 (Protein smoothened): > 10 µM

SMILES: C[C@]1(c2ccc(Cl)cc2Cl)OC[C@@H](COc2ccc(N3CCN(c4ccc(NC(=O)c5ccc(O)cc5)cc4)CC3)cc2)O1
- IC50 (Protein smoothened): 3 µM

SMILES: C[C@]1(c2ccc(Cl)cc2Cl)OC[C@@H](COc2ccc(N3CCN(c4ccc(NC(=O)c5ccoc5)cc4)CC3)cc2)O1
- IC50 (Protein smoothened): > 10 µM

SMILES: C[C@]1(c2ccc(Cl)cc2Cl)OC[C@@H](COc2ccc(N3CCN(c4ccc(NC(=O)c5ccccc5)cc4)CC3)cc2)O1
- IC50 (Protein smoothened): > 10 µM

SMILES: C[C@]1(c2ccc(Cl)cc2Cl)OC[C@@H](COc2ccc(N3CCN(c4ccc(NC(=O)c5ccccn5)cc4)CC3)cc2)O1
- IC50 (Protein smoothened): 3.9 µM

SMILES: C[C@]1(c2ccc(Cl)cc2Cl)OC[C@@H](COc2ccc(N3CCN(c4ccc(NC(=O)c5ccsc5)cc4)CC3)cc2)O1
- IC50 (Protein smoothened): > 10 µM

SMILES: C[C@@]1(c2ccc(Cl)cc2Cl)OC[C@@H](COc2ccc(N3CCN(c4ccc(NC(=O)c5ccc(O)cc5)cc4)CC3)cc2)O1
- IC50 (Protein smoothened): > 10 µM

SMILES: C[C@@]1(c2ccc(Cl)cc2Cl)OC[C@@H](COc2ccc(N3CCN(c4ccc(NC(=O)c5ccccc5O)cc4)CC3)cc2)O1
- IC50 (Protein smoothened): > 10 µM

SMILES: C[C@@]1(c2ccc(Cl)cc2Cl)OC[C@@H](COc2ccc(N3CCN(c4ccc(NC(=O)c5ccccn5)cc4)CC3)cc2)O1
- IC50 (Protein smoothened): > 10 µM

SMILES: C[C@]1(c2ccc(Cl)cc2Cl)OC[C@@H](COc2ccc(N3CCN(c4ccc(NC(=O)c5ccncc5)cc4)CC3)cc2)O1
- IC50 (Protein smoothened): > 10 µM

SMILES: CC(=O)c1cccc(C(=O)Nc2ccc(N3CCN(c4ccc(OC[C@@H]5CO[C@](C)(c6ccc(Cl)cc6Cl)O5)cc4)CC3)cc2)c1
- inhibition (INH) [1]: < 1%
- solubility kinetic [2]: 1.4 nM (≈ 0.925 ng/mL)
- t1/2 [3]: 11.4 min
- IC50 (Cytochrome P450 3A4): > 30 µM
- Activity (Mus musculus): Active

SMILES: C[C@]1(c2ccc(Cl)cc2Cl)OC[C@@H](COc2ccc(N3CCN(c4ccc(NC(=O)NN)cc4)CC3)cc2)O1
- GI50 (Medulloblastoma cell): 2.8 µM
- solubility kinetic [2]: 1.4 nM (≈ 0.801 ng/mL)
- t1/2 [3]: 11.5 min
- IC50 (Cytochrome P450 3A4): > 30 µM

SMILES: COc1cccc(C(=O)Nc2ccc(N3CCN(c4ccc(OC[C@@H]5CO[C@](C)(c6ccc(Cl)cc6Cl)O5)cc4)CC3)cc2)c1
- IC50 (Protein smoothened): 5.7 µM

SMILES: C[C@@]1(c2ccc(Cl)cc2Cl)OC[C@@H](COc2ccc(N3CCN(c4ccc(NC(=O)c5ccncc5)cc4)CC3)cc2)O1
- IC50 (Protein smoothened): > 10 µM

SMILES: C[C@@]1(c2ccc(Cl)cc2Cl)OC[C@@H](COc2ccc(N3CCN(c4ccc(NC(=O)c5ccccc5)cc4)CC3)cc2)O1
- IC50 (Protein smoothened): > 10 µM
